Assay results as given in ChEMBL document CHEMBL1124462, “Synthesis, DNA binding, and biological evaluation of synthetic precursors and novel analogues of netropsin” (J Med Chem, 1989).
In brackets after ≈: the same amount, converted by molar mass.

Tests used:
Nucleic Acid [1] = experiment: Association constant against the polynucleotide poly (dA-dT).; format: nucleic-acid assay
In short: (§1)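 Competition with ethidium bromide binding at 25 °C in 0.01 M cacodylate buffer, pH 7.0, with 1.26 μM ethidium bromide and 1 μM polynucleotide. Bound ethidium is estimated from its fluorescence increase (V = 34 for poly(dA-dT), 25 for poly(dG-dC)). IC50 for 50% ethidium displacement comes from a fitted competition sigmoid. Kapp is calculated from IC50 assuming a binding size of four base pairs.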

Vero [2] = experiment: Minimum inhibitory concentration required to reduce Coxsackie virus B4 induced cytopathogenicity by 50% in african green monkey (VeroB) cells; format: functional, Coxsackievirus B4; conditions: Chlorocebus sabaeus
In short: (§2)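 Cell cultures (PRK, HeLa or Vero B) are infected at 100 × CCID50. Cytopathogenicity is recorded once it reaches completion in the untreated virus-infected controls. The minimum inhibitory concentration is given in μg/mL.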

[3] = Dose required to inhibit Human T-Lymphoblast (Molt/4F) cell proliferation by 50%; format: functional; conditions: read-out: CD50 (the source's name)
Vero [4] = experiment: Minimum inhibitory concentration required to reduce parainfluenza virus-3 induced cytopathogenicity by 50% in african green monkey (VeroB) cells; format: functional, Human respirovirus 3; conditions: Chlorocebus sabaeus; in short: as §2
HeLa [5] = experiment: Minimum cytotoxic concentration required to cause a microscopically detectable alteration of normal cell morphology and show antiviral activity in HeLa cells; format: functional; conditions: Homo sapiens
In short: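 HeLa cell cultures exposed to compound for the same duration as the antiviral assay, then examined microscopically. The minimum cytotoxic concentration is the lowest level causing detectable alteration of normal cell morphology. Values are in μg/mL.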

HeLa [6] = experiment: Minimum inhibitory concentration required to reduce Coxsackie virus B4 induced cytopathogenicity by 50% in HeLa cells; format: functional; conditions: Homo sapiens; in short: as §2
Oryctolagus cuniculus = species on record: Oryctolagus cuniculus; experiment: Minimum cytotoxic concentration required to cause a microscopically detectable alteration of normal cell morphology and show antiviral activity in primary rabbit kidney (PRK) cells; format: functional
[7] = test system: Vesicular stomatitis virus; experiment: (§3) Minimum inhibitory concentration required to reduce vesicular stomatitis virus induced cytopathogenicity by 50% in primary rabbit kidney cells (PRK); format: functional
L1210 = experiment: Dose required to inhibit Murine leukemia (L1210) cell proliferation by 50%; format: functional; conditions: Mus musculus, read-out: CD50 (the source's name)
Semliki Forest virus = experiment: Minimum inhibitory concentration required to reduce semliki forest virus induced cytopathogenicity by 50% in african green monkey (VeroB) cells; format: functional; in short: as §2
Raji = experiment: Dose required to inhibit Human B-Lymphoblast (Raji) cell proliferation by 50%; format: functional; conditions: read-out: CD50 (the source's name)
Sindbis virus = experiment: Minimum inhibitory concentration required to reduce Sindbis virus induced cytopathogenicity by 50% in african green monkey (VeroB) cells; format: functional; in short: as §2
Human alphaherpesvirus 2 = experiment: Minimum inhibitory concentration required to reduce herpes simplex virus-2(G) induced cytopathogenicity by 50% in primary rabbit kidney cells (PRK); format: functional; in short: as §2
FM3A = experiment: In vitro inhibition of FM3A (murine mammary carcinoma) cell proliferation.; format: functional; conditions: Mus musculus, read-out: CD50 (the source's name)
Nucleic Acid [8] = experiment: Association constant against polynucleotide poly (dG-dC); format: nucleic-acid assay; in short: as §1
[9] = test system: Mammalian orthoreovirus 1; experiment: Minimum inhibitory concentration required to reduce reovirus-1 induced cytopathogenicity by 50% in african green monkey (VeroB)cells; format: functional; in short: as §2
Nucleic Acid [10] = experiment: Ratio of association constant of poly (dA-dT) and poly (dG-dC); format: nucleic-acid assay
In short: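 Kapp for poly(dA-dT) and for poly(dG-dC) is each determined by ethidium bromide competition in 0.01 M cacodylate, pH 7.0, 25 °C, with 1.26 μM ethidium and 1 μM polynucleotide. IC50 comes from a fitted competition sigmoid and is converted to Kapp assuming a four-base-pair binding size. The ratio is taken between the two polynucleotides.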

Vero [11] = experiment: Minimum cytotoxic concentration required to cause a microscopically detectable alteration of normal cell morphology and show antiviral activity in african green monkey (Vero B) cells; format: functional; conditions: Chlorocebus sabaeus
Human alphaherpesvirus 1 = experiment: Minimum inhibitory concentration required to reduce herpes simplex virus-1 (KOS) induced cytopathogenicity by 50% in primary rabbit kidney cells(PRK); format: functional; in short: as §2
HeLa [12] = experiment: Minimum inhibitory concentration required to reduce polio virus -1 induced cytopathogenicity by 50% in HeLa cells; format: functional; conditions: Homo sapiens
[13] = Minimum inhibitory concentration required to reduce herpes simplex virus-1 (KOS)induced cytopathogenicity by 50% in primary rabbit kidney cells (PRK); format: functional; conditions: Oryctolagus cuniculus
[14] = as §3; format: functional; conditions: Oryctolagus cuniculus
HeLa [15] = experiment: Minimum inhibitory concentration required to reduce vesicular stomatitis virus induced cytopathogenicity by 50% in HeLa cells; format: functional; conditions: Homo sapiens
[16] = Minimum inhibitory concentration required to reduce herpes simplex virus-2 (G)induced cytopathogenicity by 50% in primary rabbit kidney cells (PRK); format: functional; conditions: Oryctolagus cuniculus

| Structure (SMILES) | K app (Nucleic Acid [1]) [M⁻¹] | MIC (Vero [2]) [mg/L] | CC50 [3] [mg/L] | MIC (Vero [4]) [mg/L] | MCC (HeLa [5]) [µg/mL] | MIC (HeLa [6]) [mg/L] | MCC (Oryctolagus cuniculus) [µg/mL] | MIC [7] [mg/L] | CC50 (L1210) [mg/L] | MIC (Semliki Forest virus) [mg/L] | CC50 (Raji) [mg/L] | MIC (Sindbis virus) [mg/L] | MIC (Human alphaherpesvirus 2) [mg/L] | CC50 (FM3A) [mg/L] | K app (Nucleic Acid [8]) [M⁻¹] | MIC [9] [mg/L] | Ratio (Nucleic Acid [10]) | MCC (Vero [11]) [µg/mL] | MIC (Human alphaherpesvirus 1) [mg/L] | MIC (HeLa [15]) [mg/L] | further results |
| --- | --- | --- | --- | --- | --- | --- | --- | --- | --- | --- | --- | --- | --- | --- | --- | --- | --- | --- | --- | --- | --- |
| CC(NC(=O)c1cc(NC(=O)c2cc([N+](=O)[O-])cn2C)cn1C)C(=O)OC(C)(C)C (configuration not stated) | 200 | 20 (≈ 47.7 µM) | 26.6 (≈ 63.4 µM) | 20 (≈ 47.7 µM) | > 100 | > 100 | >100 | > 40 | 37.8 (≈ 90.1 µM) | > 40 | 33.8 (≈ 80.6 µM) | > 40 | > 40 | 27.7 (≈ 66 µM) | 400 | > 40 | 0.5 | > 100 | > 40 | – | MIC (HeLa [12]): > 40 mg/L |
| NC(=O)c1ncn([C@@H]2O[C@H](CO)[C@@H](O)[C@H]2O)n1 [RIBAVIRIN] | – | 70 (≈ 287 µM) | – | 20 (≈ 81.9 µM) | > 200 | 70 (≈ 287 µM) | >400 | – | – | 150 (≈ 614 µM) | – | 70 (≈ 287 µM) | – | – | – | 20 (≈ 81.9 µM) | – | > 400 | – | 20 (≈ 81.9 µM) | MIC [13]: > 400 mg/L; MIC [14]: > 400 mg/L; MIC [16]: > 400 mg/L; MIC (HeLa [12]): 70 mg/L (≈ 287 µM) |
| Cn1c(C(=O)O)ccc1[N+](=O)[O-] | – | > 100 | > 50 | > 200 | > 400 | 70 (≈ 411 µM) | >400 | > 400 | > 50 | > 200 | > 50 | > 100 | > 400 | – | – | > 100 | – | > 400 | > 400 | > 200 | MIC (HeLa [12]): > 400 mg/L |
| Nc1nccc2c1ncn2[C@@H]1C[C@H](CO)[C@@H](O)[C@H]1O [3-DEAZAARISTEROMYCIN A] | – | 70 (≈ 265 µM) | – | 0.4 (≈ 1.51 µM) | > 400 | > 400 | >400 | – | – | > 400 | – | > 400 | – | – | – | 0.2 (≈ 0.757 µM) | – | > 400 | – | 2 (≈ 7.57 µM) | MIC [13]: > 400 mg/L; MIC [14]: 2 mg/L (≈ 7.57 µM); MIC [16]: > 400 mg/L |
| C[C@H](NC(=O)c1cc(NC(=O)c2cc(NC(=O)CNC(=N)N)cn2C)cn1C)C(=O)N[C@@H](C)C(=O)N[C@@H](C)C(=O)OC(C)(C)C | 20000 | > 200 | > 100 | > 400 | > 400 | > 400 | 400 | > 200 | > 100 | > 400 | > 100 | > 400 | > 100 | > 100 | 3300 | > 200 | 6.06 | > 400 | > 100 | – | – |
| Cn1cc([N+](=O)[O-])cc1C(=O)NCCC#N | < 100 | > 100 | > 50 | > 400 | > 400 | 150 (≈ 675 µM) | >400 | > 400 | > 50 | > 100 | > 50 | > 100 | > 200 | – | < 100 | > 200 | – | > 400 | > 400 | > 400 | MIC (HeLa [12]): > 400 mg/L |
| Nc1ncnc2c1ncn2C[C@H](O)CO [(S)-DHPA] | – | 200 (≈ 956 µM) | – | 7 (≈ 33.5 µM) | > 400 | > 400 | >400 | 70 (≈ 335 µM) | – | > 400 | – | > 400 | > 400 | – | – | 20 (≈ 95.6 µM) | – | > 400 | > 400 | 20 (≈ 95.6 µM) | – |
| CC(NC(=O)c1cc(NC(=O)c2cc(NC(=O)CNC(=N)N)cn2C)cn1C)C(=O)NC(C)C(=O)OC(C)(C)C (configuration not stated) | 4400 | > 400 | > 100 | > 400 | > 400 | > 400 | >200 | > 200 | > 100 | > 400 | 54.7 (≈ 97.7 µM) | > 400 | > 200 | > 100 | 700 | > 200 | 6.29 | > 400 | > 200 | – | – |
| CC(NC(=O)C(C)NC(=O)c1cc(NC(=O)c2cc(NC(=O)CNC(=N)N)cn2C)cn1C)C(=O)O (configuration not stated) | 1200 | > 400 | > 100 | > 400 | > 400 | > 400 | >400 | > 400 | > 100 | > 400 | > 100 | > 400 | > 400 | > 100 | 1200 | > 200 | 1 | > 400 | > 400 | – | – |
| CC(NC(=O)c1cc(NC(=O)c2cc([N+](=O)[O-])cn2C)cn1C)C(=O)NC(C)C(=O)OC(C)(C)C (configuration not stated) | 650 | > 200 | 29 (≈ 59.1 µM) | > 200 | > 400 | > 200 | >400 | > 100 | 28.8 (≈ 58.7 µM) | > 200 | 33 (≈ 67.3 µM) | > 100 | > 200 | 27.2 (≈ 55.5 µM) | 20000 | > 200 | 0.033 | > 200 | > 100 | – | – |
